Shown are actives, neighbours in structure and some others; about 2.1% of the full set was active somewhere.
Scp1 inh: Scp-1 phosphatase inhibitors, primary screen, biochemical, colorimetric, uHTS; Carboxy-terminal domain RNA polymerase II polypeptide A small phosphatase 1 (Homo …; Recombinant Scp1, phosphopeptide, malachite green phosphate absorbance; inhibition, % at 20 µM; hit rate 0.88% among 340,000; AID 493091, 2011;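 active = inhibition above about 50% at 20 µM, limit read from the data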;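 note: plate controls were DMSO wells with enzyme for no effect and wells lacking enzyme for full effect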
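Test system: SCP-1 catalytic domain; Buffer or medium: Acidic Tris acetate buffer with magnesium and detergent; Also added: Phosphorylated 17-residue peptide substrate; Compound: single 20 µM dose, 1% DMSO; Schedule: enzyme reaction 45 min at room temperature, colour 5 min, stabilisation 30 min; Signal: Phosphate-binding colour reagent, absorbance read at 630 nm.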
STEP inh: STEP phosphatase inhibitors, primary screen, biochemical, fluorescence intensity, uHTS | hit rate 0.25% among 360,000 | Tyrosine-protein phosphatase non-receptor type 5 (Homo sapiens), P54829 | inhibition, % at 20 µM | recombinant STEP, OMFP fluorogenic substrate;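 active = inhibition at 20 µM, scaled per plate between control wells, above about 37%, limit read from the data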;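 note: 0% = DMSO with enzyme and substrate and 100% = substrate only without enzyme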
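material = STEP tyrosine phosphatase | reagent = fluorogenic phosphatase substrate OMFP at 25 µM final | doses = single compound dose of 20 µM, 1% DMSO final | schedule = 20 min reaction, room temperature, in the dark | measured by = fluorescence, 480/540 nm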
SUMO1 PPI mod: modulators of SUMO1 protein-protein interactions, primary screen, biochemical, uHTS; Small ubiquitin-related modifier 1 (Homo sapiens), P63165; AID 602429, 2012; SUMO1 binding to a labelled peptide, TR-FRET, 1 h; inhibition, % at 20 µM; hit rate 0.33% among 360,000; in the data active = inhibition above about 37%
LMPTP block: LMPTP phosphatase inhibitors, primary screen, biochemical, fluorescence intensity, uHTS. Low molecular weight phosphotyrosine protein phosphatase (Homo sapiens), P24666. recombinant LMPTP-A, OMFP fluorogenic substrate. inhibition, % at 20 µM. hit rate 0.22% among 360,000. AID 651560, 2012;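 active = compounds that cut the enzyme signal by at least half of the control window in the single-dose screen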;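 note: plate controls were DMSO wells with enzyme plus substrate for no effect and substrate without enzyme for full effect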
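test system = LMPTP-A | amount = 0.625 nM LMPTP-A final | reagent = fluorogenic phosphatase substrate OMFP at 400 µM final | incubation = 50 min at room temperature | benchmarks = no-enzyme low control, uninhibited high control | medium = Bis-Tris pH 6.0, DTT, detergent | signal = fluorescence intensity of OMFP turnover product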
DNMT1 block: human DNMT1 methyltransferase inhibitors, primary screen, biochemical, molecular beacon, fluorescence, HinP1I cleavage, uHTS. DNA (cytosine-5)-methyltransferase 1 (Homo sapiens), P26358. inhibition (reported as % activation of signal), % at 10 µM. hit rate 0.83% among 360,000. AID 588458, 2011; in the data active = inhibition above about 50%
Target sequence (P26358 504-1616 limits assumed): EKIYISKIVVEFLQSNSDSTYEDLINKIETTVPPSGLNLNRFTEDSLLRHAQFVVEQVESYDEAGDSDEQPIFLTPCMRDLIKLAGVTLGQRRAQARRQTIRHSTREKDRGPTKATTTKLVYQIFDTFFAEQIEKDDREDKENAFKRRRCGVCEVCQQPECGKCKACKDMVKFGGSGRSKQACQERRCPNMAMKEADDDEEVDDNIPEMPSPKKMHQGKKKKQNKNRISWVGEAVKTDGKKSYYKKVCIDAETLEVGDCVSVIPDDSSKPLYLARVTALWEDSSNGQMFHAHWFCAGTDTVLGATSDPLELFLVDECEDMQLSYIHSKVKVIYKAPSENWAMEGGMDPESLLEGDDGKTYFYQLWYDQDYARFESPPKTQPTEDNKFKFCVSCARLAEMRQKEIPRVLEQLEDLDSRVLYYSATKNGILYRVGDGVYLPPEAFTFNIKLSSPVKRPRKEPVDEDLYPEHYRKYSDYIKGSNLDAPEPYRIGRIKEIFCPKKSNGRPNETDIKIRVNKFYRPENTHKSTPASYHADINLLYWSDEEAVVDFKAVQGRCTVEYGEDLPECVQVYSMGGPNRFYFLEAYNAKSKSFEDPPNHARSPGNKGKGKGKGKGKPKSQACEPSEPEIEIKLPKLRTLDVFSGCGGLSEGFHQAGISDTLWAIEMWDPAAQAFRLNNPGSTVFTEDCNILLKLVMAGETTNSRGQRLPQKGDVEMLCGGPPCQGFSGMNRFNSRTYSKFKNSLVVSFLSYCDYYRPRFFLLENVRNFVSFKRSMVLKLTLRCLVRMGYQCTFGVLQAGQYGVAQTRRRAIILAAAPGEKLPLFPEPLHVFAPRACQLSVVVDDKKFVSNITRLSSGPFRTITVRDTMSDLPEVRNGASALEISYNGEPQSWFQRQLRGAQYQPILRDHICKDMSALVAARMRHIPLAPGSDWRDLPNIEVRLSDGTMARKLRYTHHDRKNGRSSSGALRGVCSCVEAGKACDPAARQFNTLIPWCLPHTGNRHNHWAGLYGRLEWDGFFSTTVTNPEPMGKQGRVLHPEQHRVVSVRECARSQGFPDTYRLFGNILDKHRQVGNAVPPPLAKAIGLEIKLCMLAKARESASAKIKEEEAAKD
GRK2 aptamer HTS: compounds blocking aptamer binding on GRK2 – biochemical, human GRK2, bead flow cytometry, HTS, primary screen; hit rate 0.59% among 330,000; inhibition of aptamer binding, % at 10 µM; AID 488847, 2010; FAM-aptamer displacement from GRK2;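 active = inhibition of aptamer binding above 40%, roughly 3 SD of noise, on plates passing a quality check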;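 note: median bead fluorescence of bound FAM aptamer so fluorescent compounds give negative values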
* = called active by the depositor; . = no result given.

SMILES | Scp1 inh | STEP inh | SUMO1 PPI mod | LMPTP block | DNMT1 block | GRK2 aptamer HTS
Nc1ccc(C(=O)OCc2ccncc2)cc1[N+](=O)[O-] | 2 | -1 | -29 | 1 | 0 | 7
CC1(C)C(/C=C/C=C/C=C/C=C2\N(CCCCS(=O)(=O)O)c3ccc4ccccc4c3C2(C)C)=[N+](CCCCS(=O)(=O)[O-])c2ccc3ccccc3c21 | 49 | 12 | 110* | 29 | 88* | 4
O=C1C(Nc2ccccc2)=C/C(=N/S(=O)(=O)c2cccs2)c2ccccc21 | -4 | 2 | 32 | 8 | 68* | 0
O=c1cc(CN2CCCCCCC2)c2ccccc2o1 | . | 5 | -20 | 53* | 22 | .
c1coc(CSSCc2ccco2)c1 | 22 | 16 | 14 | 19 | 101* | 3
O=C(Nc1cccc(S(=O)(=O)NC2=NCCCCC2)c1)c1cc(-c2ccco2)nc2ccccc12 | 90* | 0 | 12 | 35 | 97* | 4
CCOC(=O)C1Nc2ccc(C(=O)O)cc2C2C=CCC12 (stereo not given) | 36 | 42* | 48* | 2 | 60* | 22
Oc1ccc(/C=N/Nc2ccnc3cc(Cl)ccc23)cc1O | -7 | 2 | 55* | 48 | 4 | 13
CCOC(=O)C(C)On1c(-c2ccccc2)nc2ccc([N+](=O)[O-])cc21 (stereo not given) | 0 | -6 | -21 | -1 | -5 | 0
CCn1c(SCC(=O)N2CCc3ccccc3C2)nc2c1c(=O)n(C)c(=O)n2C | 0 | -9 | 5 | -1 | -4 | 3
Clc1cccc(Nc2nc(-c3ccncc3)nc3ccccc23)c1 | -14 | 4 | 61* | 7 | -5 | 1
CC(=O)Nc1ccc(S(=O)(=O)Nc2nc3ccccc3nc2Nc2cccc(O)c2)cc1 | -12 | -4 | -5 | 0 | -4 | 0
O=C(O)c1ccc(-c2ccc(/C=N/Nc3ccc([N+](=O)[O-])cc3)o2)cc1 | 85* | -23 | -28 | 14 | -1 | 0
Cc1ccc(CNC(=O)c2cc(-c3ccccc3)nn2CC2CC(c3cccc([N+](=O)[O-])c3)=NO2)cc1 (stereo not given) | 1 | 0 | -3 | 3 | -1 | .
Cc1nnc(SCC2=C(C(=O)O)N3C(=O)C(NC(=O)Cn4nc(C(F)F)c(Cl)c4C)C3SC2)s1 (stereo not given) | 42 | 7 | 16 | 2 | 0 | 21
Cc1cc(=O)oc2cc(OCC(=O)Nc3ccccc3C(N)=O)c(Cl)cc12 | 4 | 0 | 62* | -1 | 3 | 1
CCOc1ccc(/C=C/C2=Cc3c(sc(NC(=O)CSc4n[nH]c(N)n4)c3C#N)C(C)(C)C2)cc1 | -6 | -3 | 22 | -1 | -19 | 0
O=C(NCCCn1ccnc1)/C(=C\c1cccs1)NC(=O)c1ccco1 | -2 | 0 | -6 | -2 | -2 | 41*
COC(=O)CCCN1C(=O)c2cccc3cccc(c23)C1=O | -4 | 0 | -27 | -2 | 3 | 1
COC(=O)C1(C(=O)OC)C[C@H](c2cccs2)N(Cc2ccccc2OC)[C@@H]1c1ccc(F)cc1 | . | . | 2 | 2 | . | .
CCCc1nc(SC)[nH]c(=O)c1C | 26 | -2 | 4 | -2 | 1 | 2
COc1ccc2c(c1)Cc1cc(NC(=O)c3ccccc3-c3ccccc3C(=O)O)ccc1-2 | . | -2 | 34 | -1 | -3 | .
CCN1CCN(c2ccc(S(=O)(=O)N3CCCCC3)cc2NC(=O)COc2ccc(F)cc2Cl)CC1 | 14 | 1 | 1 | 2 | -8 | 0
Cc1cccc2cc3c(N)c(C#N)sc3nc12 | -8 | -4 | -8 | 3 | -5 | 1
O=C(OCC(=O)C12CC3CC(CC(C3)C1)C2)c1ccc(O)cc1O | 7 | 2 | 7 | 4 | 6 | 0
SMILES | Scp1 inh | STEP inh | SUMO1 PPI mod | LMPTP block | DNMT1 block | GRK2 aptamer HTS
COc1ccccc1/C=C/C=N/n1c(-c2n[nH]c3c2CCC3)n[nH]c1=S | -5 | 3 | -6 | 1 | -4 | 0
C=CCN1C(=O)SC(Cc2cccc(OC)c2O)C1=O (stereo not given) | -1 | 0 | 0 | 0 | 0 | 0
CSc1ccc(CN2CCC2(C)C(=O)Nc2cccc(Oc3ccccc3)c2)cc1 (stereo not given) | . | 2 | -6 | 4 | 3 | .
O=C(Nc1nc2c(Br)cc(Br)cc2c(=O)s1)c1ccco1 | 93* | 34 | 5 | 16 | 5 | 1
CN(C)CCCN(C(=O)c1ccc([N+](=O)[O-])s1)c1nc2cc3c(cc2s1)OCCO3 | -5 | -4 | -58 | -5 | -4 | 71*
CCOC(=O)c1ccc2c(c1)C1C=CCC1C(C(=O)O)N2 (stereo not given) | . | . | . | . | . | 88*
COc1cc2c(C#N)c(N3CCc4ccccc4C3)nc(N)c2c(N)n1 | 5 | 6 | 47* | 4 | 25 | 4
O=C(Cc1ccc(S(=O)(=O)N2CCOCC2)s1)NCC1CCCCC1 | 20 | 1 | 3 | 2 | 3 | 3
COc1ccc(CCNC(=O)c2cc3c(=O)n4cccc(C)c4nc3s2)cc1OC | -6 | 0 | 40* | 1 | 1 | 0
Cn1c(N)c(C(=O)COC(=O)COc2ccc(Br)cc2)c(=O)n(C)c1=O | -13 | -2 | 40* | -1 | 1 | 3
Fc1c(F)c(C(F)(F)F)c(F)c(F)c1N/N=C\c1cccs1 | -4 | -2 | 41* | 2 | -7 | 3
N#Cc1sc2nc(-c3ccccc3)cc(-c3ccco3)c2c1N | 49 | 3 | 64* | 9 | 27 | 2
CC(C)(C)CC(C)(C)SSc1n[nH]c(=S)s1 | 10 | 0 | 9 | 0 | 28 | .
CCN1CCN(S(=O)(=O)c2ccc(Cl)c(C(=O)Oc3ccc(CC(=O)OC)cc3)c2)CC1 | -4 | 4 | 4 | -1 | 1 | .
CC(=O)N1c2ccc(S(=O)(=O)N(C)CC(=O)NC3CCCCC3C)cc2CC1C (stereo not given) | 19 | -3 | -4 | 0 | -1 | 0
CC(C)[C@H](NS(=O)(=O)c1ccccc1)C(=O)OCc1cc([N+](=O)[O-])cc2c1OCOC2 | -10 | 3 | -18 | -1 | -3 | .
O=C1NC[C@@H](Cc2ccc(O)cc2)N(CCc2cc(C(F)(F)F)cc(C(F)(F)F)c2)C1=O | . | . | 67* | 4 | . | .
CC(NC(=O)CNC(=O)c1ccc2c(c1)OCO2)c1ccc(S(N)(=O)=O)cc1 (stereo not given) | -1 | 2 | 2 | 0 | 1 | 2
